MrgX1 antag: blocks BAM8-22 activation of human MrgX1 receptor. B-score at 10 µM. AID 588676. MRGX1-HEK293 calcium flux, Fluo-4, BAM8-22 antagonism; hits give low values. Q96LB2. hit rate 1.3% among 310,000;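 active = calcium-response B-score plate-corrected more than 3 library SD below zero, starting fluorescence within 5 deviations, no agonist response on first addition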;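 note: peak minus trough fluorescence over baseline after final BAM8-22 challenge near maximal dose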
Target sequence (Q96LB2 whole entry, looked up): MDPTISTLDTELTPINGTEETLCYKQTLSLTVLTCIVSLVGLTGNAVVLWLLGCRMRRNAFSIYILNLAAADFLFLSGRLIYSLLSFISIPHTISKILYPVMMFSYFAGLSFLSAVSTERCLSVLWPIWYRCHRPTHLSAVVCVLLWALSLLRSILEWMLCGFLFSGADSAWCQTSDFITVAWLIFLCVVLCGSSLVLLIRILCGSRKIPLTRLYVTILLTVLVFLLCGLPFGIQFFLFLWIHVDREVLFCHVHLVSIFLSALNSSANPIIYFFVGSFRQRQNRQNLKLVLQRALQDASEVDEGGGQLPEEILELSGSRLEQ
MrgX1 allo act: allosterically activates human MrgX1 receptor signaling; Q96LB2; MrgX1-HEK293, Fluo-4 calcium flux, FDSS; hits give high values; B-score at 10 µM; hit rate 0.63% among 310,000; AID 588675;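 active = plate-corrected calcium response at least 3 library SD above typical, normal starting fluorescence, not activating the receptor alone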;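 note: compound read alongside a low EC10 to EC30 dose of BAM8-22 agonist; peak minus trough fluorescence over baseline measured at the second addition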
MrgX1 agonist: activates human MrgX1 receptor signaling | hit rate 0.44% among 310,000 | B-score at 10 µM | MrgX1-HEK293 cells, Fluo-4 calcium fluorescence, agonist mode; hits give high values | AID 588627 | Q96LB2;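 active = calcium response B-score plate-corrected fluorescence ratio at least 3 library SD, with starting fluorescence B-score inside 5 SD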
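Material: MrgX1-expressing HEK293 cells; input: 15,000 cells per well; doses: test compound given as first of three sequential additions; schedule: overnight plating before 1 h dye loading; technique: Fluo-4 NW calcium-flux fluorescence, kinetic read; evaluation: baseline-normalised fluorescence change ratio, B-scored; control set: plate-wise positive and negative controls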
RGS4 act: potentiators or activators of RGS4; HEK293 M3R/inducible RGS4, carbachol calcium flux Fluo4; hits give low values; B-score at 10 µM; hit rate 0.92% among 310,000; AID 463111;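 active = B-score of the integrated calcium signal more than 4 SD below the library mean, with starting fluorescence not abnormally high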;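 note: negative B-score means reduced calcium response which marks RGS4 activation or potentiation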
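Assay system: Inducible-RGS4 HEK293 cells carrying M3 receptor | Schedule: Compound preincubation 20 min at room temperature before agonist | Signal: Kinetic calcium fluorescence imaging with Fluo4-AM dye, 2 µM | Read-out basis: B score from integrated fluorescence ratio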
RGS4 inh: inhibitors of human RGS4 | hit rate 0.45% among 310,000 | P49798 | B-score at 10 µM | HEK293 M3R/RGS4 inducible, Fluo-4 calcium flux; hits give high values; triggered by carbachol at its EC20;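 active = B-score, a plate-corrected calcium signal, over three deviations above library mean, with baseline fluorescence within five deviations of library mean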;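 note: RGS4 expression induced by doxycycline in cells with stable M3 receptor; B-score is computed from the integrated fluorescence ratio over baseline after carbachol; higher B-score means a larger calcium signal and so more RGS4 inhibition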
Target sequence (P49798 whole entry, looked up): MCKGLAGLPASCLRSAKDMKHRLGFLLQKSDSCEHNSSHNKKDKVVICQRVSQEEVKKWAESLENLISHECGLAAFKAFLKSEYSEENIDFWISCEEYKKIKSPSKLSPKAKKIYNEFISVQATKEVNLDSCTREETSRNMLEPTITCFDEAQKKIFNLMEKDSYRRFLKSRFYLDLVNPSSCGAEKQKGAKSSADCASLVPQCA
The depositor's hits bear a star; i = inactive; ! = not active in a repeat. The list is not random: actives were taken first. Their share in the collection is about 3.5%.

SMILES | MrgX1 antag | MrgX1 allo act | MrgX1 agonist | RGS4 act | RGS4 inh
CSc1nnc(C)c(=O)n1COC(=O)c1ccc([N+](=O)[O-])cc1 | i | 12.2* | i | i | i
CCOc1ccc(-c2c(C(=O)N/N=C/c3ccc(O)cc3)nnn2-c2nonc2N)cc1 | i | i | i | i | i
COc1cc(OC)cc(C(=O)/C=C2\Sc3ccccc3N2C)c1 | i | i | i | i | i
CCN(CC)P(=O)(Nc1ccc(C)cc1Br)c1ccc(N(C)C)cc1NC(=O)c1ccco1 (centres undefined) | i | i | i | i | i
C/C(=N\NC(=O)CNC(=O)c1ccccc1F)c1ccco1 | i | i | i | i | i
O=C(COc1ccccc1)N1c2ccccc2Sc2ccccc21 | i | i | i | i | i
COc1ccccc1N(CC(O)COc1c(C)cc(C)cc1C)S(=O)(=O)c1ccccc1 (centres undefined) | i | 7.95* | i | i | i
CS(=O)(=O)NNC(=O)Cn1nnc(-c2ccc(OCc3ccccc3Cl)cc2)n1 | i | 9.65* | i | i | i
O=C(Nc1ccccc1N(C(=O)c1ccco1)S(=O)(=O)c1cccs1)c1ccco1 | i | 11.5* | i | i | i
O=C1CCCc2oc3c(cc(NS(=O)(=O)c4ccc5c6c(cccc46)C(=O)N5)c4ccccc43)c21 | i | 7* | i | i | i
Cc1cc(Cl)ccc1C(=O)C1CCCN(C(=O)c2cncs2)C1 (centres undefined) | i | i | i | i | i
COc1ccc2sc(N(CCCN(C)C)C(=O)c3ccc(S(=O)(=O)N4CCCc5ccccc54)cc3)nc2c1 | i | i | i | -9.54* | i
N#C/C(=C/c1ccc(N2CCCCC2)o1)C(=O)Nc1ccc(Cl)cc1 | -7.83* | i | i | i | i
Cc1cc(OCc2cc(C(=O)N3CCC(Oc4cccnc4)CC3)no2)cc(C)c1Cl | i | i | i | -6.98* | i
O=C(Nc1ccc(Cl)cc1)OCc1cc(-c2ccccc2Cl)on1 | i | i | i | i | i
CCN(CC)CCn1c(=S)[nH]c2cc(C(=O)N3CC=C(c4ccccc4)CC3)ccc2c1=O | i | 8.46* | i | i | i
CC(C)(C)C(=O)c1no[n+]([O-])c1/C(=N/O)C(C)(C)C | i | i | 37.5* | i | i
OC(c1ccccc1)(c1ccccc1)c1ncc[nH]1 | i | i | i | i | i
C=CC[n+]1c(-c2ccc(OC)c(OC)c2)csc1NNC(=O)Nc1ccccc1 | -4.57* | i | i | i | i
Cc1cccc(-c2cc(C(=O)Nc3c(C)n(C)n(-c4ccccc4)c3=O)c3ccccc3n2)c1 | i | 6.58* | i | -8.54* | i
CCOC(=O)c1ccc(NC(=S)NNC(=O)COC)cc1 | -7.88* | i | i | i | i
O=C(O)c1ccccc1NS(=O)(=O)c1cccc(C(F)(F)F)c1 | i | i | i | i | i
NC(=O)C(=O)NN=C1C2CC3CC(C2)CC1C3 | i | i | i | i | i
NS(=O)(=O)c1ccc(NC(=S)NCCc2ccccc2)cc1 | i | i | i | i | i
COc1ccc(/C=C2\OC(=S)N(C)C2=O)cc1 | i | i | i | i | i
SMILES | MrgX1 antag | MrgX1 allo act | MrgX1 agonist | RGS4 act | RGS4 inh
C[C@H](NC(=O)c1nc[nH]c1C(=O)NCCCCCNC(=O)OC(C)(C)C)C(=O)OCc1ccccc1 | i | 7.76* | i | -7.83* | i
N#CC1=C(SCC(=O)NC2CC2)NC(=O)C(C#N)C12CCCCC2 (centres undefined) | i | i | i | i | i
CC(=O)OC1CSC2c3ccccc3C(=O)N2Cc2sccc21 (centres undefined) | i | i | i | i | i
O=C(NC1CCCCC1)C1(S(=O)(=O)c2ccc(Cl)cc2)CC1 | i | i | i | i | i
CC1CC(CC(C)C(=O)NC(=S)Nc2ccc(S(N)(=O)=O)cc2)C(=O)O1 (centres undefined) | -6.52* | i | i | i | i
O=c1c2ccc(Cl)cc2nc(-c2cccc(C(F)(F)F)c2)n1O | i | i | 46.7* | i | i
CC(C)Cc1cc(C(=O)N2N=C(C(F)F)CC2(O)C(F)F)c2ccccc2n1 (centres undefined) | i | i | i | i | i
CCOC(=O)CSc1ccc(C(=O)NCCCN2CCOCC2)cc1[N+](=O)[O-] | i | i | i | -8.24* | i
Cc1ccc(-c2nc3sc4c(c3c(=O)n2N)CCCC4)cc1 | i | 13.4* | i | i | i
CN(C)CCCN(C(=O)c1ccc(S(=O)(=O)N(C)C2CCCCC2)cc1)c1nc2ccc(Br)cc2s1 | i | i | i | -8.65* | i
Cc1cc(C)cc(N(C(=O)c2csnn2)C(C(=O)NC2CCCC2)c2cccnc2)c1 (centres undefined) | i | i | i | i | i
O=C(O)c1ccc(N=Nc2c(O)[nH]c3cc(Cl)ccc23)cc1 | -5.97* | i | i | i | i
N=c1oc2cc(O)ccc2cc1C(=O)Nc1ccc(Br)cc1 | -7.01* | i | i | i | i
CCCCCC(O)(CCN1CCCCC1)c1ccc(OCC)cc1 (centres undefined) | i | i | i | -8.85* | i
CCN(CC)CCN1c2ccccc2Sc2ccc3ccccc3c21 | i | i | i | -7.54* | i
CC12CCC(C/C1=N\OC(=O)c1c(F)cccc1F)C2(C)C (centres undefined) | i | i | 53.8* | i | i
Cc1sc2ncnc(N3CCC(C(=O)NNC(=O)COc4ccccc4F)CC3)c2c1C | i | i | i | -7.68* | i
Cc1cccc(-n2c(-c3csc(C(C)C)c3)n[nH]c2=S)c1 | i | i | i | i | i
COc1cnc(SCCC(F)=C(F)F)[nH]c1=O | i | i | i | i | i
COc1cccc(OC)c1OCCCCN1CCC(Cc2ccccc2)CC1 | i | i | i | i | i
Cc1cc(NC(=O)C(C)SCC(=O)OCC(=O)N(C)c2ccccc2)no1 (centres undefined) | i | i | i | i | i
O=C(Nc1cccc(-c2nc3ccccc3s2)c1)c1cc(-n2cnnc2)ccc1Cl | i | i | i | -8.27* | i

Source: PubChem (Johns Hopkins Ion Channel Center)
